# Reference: ChEMBL document CHEMBL2034978, “Synthesis and evaluation of curcumin-related compounds for anticancer activity” (Eur J Med Chem, 2012)
# Calls of active or inactive are those of the source. The calls are words filed in the database; no cut-off is given here.
# Legend:
# [1] = target: Mitogen-activated protein kinase; ERK1/ERK2 (Homo sapiens) (UniProt P27361+P28482); experiment: Inhibition of ERK1/2 phosphorylation in human PC3 cells at 0.5 uM after 24 hrs by Western blotting relative to beta-actin; type: cell-based; details: PC-3
# Mitogen-activated protein kinase; ERK1/ERK2 (Homo sapiens), sequence (P27361 whole entry, looked up): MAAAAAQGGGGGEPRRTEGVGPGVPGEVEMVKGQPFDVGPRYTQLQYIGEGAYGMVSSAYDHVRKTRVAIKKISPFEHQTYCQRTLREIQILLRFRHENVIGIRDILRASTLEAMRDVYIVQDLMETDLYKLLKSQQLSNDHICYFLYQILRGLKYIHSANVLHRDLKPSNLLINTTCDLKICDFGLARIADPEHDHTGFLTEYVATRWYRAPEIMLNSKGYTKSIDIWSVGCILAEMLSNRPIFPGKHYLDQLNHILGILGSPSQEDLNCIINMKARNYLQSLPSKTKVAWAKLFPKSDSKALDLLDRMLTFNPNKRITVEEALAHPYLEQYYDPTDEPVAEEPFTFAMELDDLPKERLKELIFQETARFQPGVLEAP
# Mitogen-activated protein kinase; ERK1/ERK2 (Homo sapiens), sequence (P28482 whole entry, looked up): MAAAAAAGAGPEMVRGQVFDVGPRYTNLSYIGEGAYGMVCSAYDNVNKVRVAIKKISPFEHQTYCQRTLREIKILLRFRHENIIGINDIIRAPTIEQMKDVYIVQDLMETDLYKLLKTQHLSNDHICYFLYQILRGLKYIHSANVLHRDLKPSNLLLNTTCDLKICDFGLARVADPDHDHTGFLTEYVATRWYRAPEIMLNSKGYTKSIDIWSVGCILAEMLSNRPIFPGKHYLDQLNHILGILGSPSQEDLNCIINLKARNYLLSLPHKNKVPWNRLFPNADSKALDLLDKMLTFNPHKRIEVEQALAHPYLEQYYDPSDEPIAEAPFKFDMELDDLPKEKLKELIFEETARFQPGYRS
# Summary of the method: (§1)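 PC-3 cells were seeded at 1 × 10⁵ cells/ml in 100 mm dishes, grown 24 h, then treated 24 h. Cells were lysed in Tris-HCl pH 7.4 buffer containing NaF, pyrophosphate, orthovanadate and Triton X-100, and lysates cleared at 12,000×g. Blots on PVDF were probed with anti-phospho-Akt or anti-phospho-Erk1/2, detected by ECL, quantified by optical density and normalized to β-actin.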
# [2] = system: PC-3; experiment: Cytotoxicity against human PC3 cells after 72 hrs by MTT assay; type: functional, cell-based; details: PC-3, 72 h
# Summary of the method: (§2)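 Seeded at 0.2 × 10⁵ cells/ml, grown 24 h, then exposed 72 h to a range of concentrations (upper limit 30). MTT read-out: formazan dissolved in DMSO, absorbance at 540 nm, growth expressed as percent of DMSO-treated cells.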
# [3] = system: PANC-1; experiment: Cytotoxicity against human PANC1 cells after 72 hrs by MTT assay; type: functional, cell-based; details: PANC-1, 72 h; summary of the method: as §2
# [4] = system: PC-3; experiment: Induction of apoptosis in human PC3 cells at <1 uM after 96 hrs by morphology analysis; type: functional, cell-based
# [5] = system: PC-3; experiment: Inhibition of Akt phosphorylation in human PC3 cells at 0.5 uM after 24 hrs by Western blotting relative to beta-actin; type: cell-based; summary of the method: as §1
# [6] = system: HT-29; experiment: Cytotoxicity against human HT-29 cells after 72 hrs by MTT assay; type: functional, cell-based; details: HT-29, 72 h; summary of the method: as §2
# [7] = system: PC-3; experiment: Ratio of curcumin IC50 to compound IC50 for human PC3 cells; type: functional
# Summary of the method: (§3)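 Curcumin served as positive control in each incubation, with its growth-inhibition data averaged across experiments.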
# [8] = system: PANC-1; experiment: Ratio of curcumin IC50 to compound IC50 for human PANC1 cells; type: functional; summary of the method: as §3
# [9] = system: HT-29; experiment: Ratio of curcumin IC50 to compound IC50 for human HT-29 cells; type: functional; summary of the method: as §3
compound,measurement,setting,value
COc1cc(C=C2CSCC(=Cc3cc(OC)c(OC)c(OC)c3)C2=O)cc(OC)c1OC,inhibition,[1],Active
same,IC50,[2],280 nM
same,IC50,[3],700 nM
same,Activity,[4],Active
same,inhibition,[5],inactive
same,IC50,[6],260 nM
same,Ratio IC50,[7],69
same,Ratio IC50,[8],34
same,Ratio IC50,[9],72
